# Tested on: Human immunodeficiency virus 1
# Assay: Antiviral activity against HIV-1 NL4.3 infected in human TZM-b1 cells pretreated for 1 hr followed by viral infection measured after 2 days by CPRG assay
# Type: functional, cell-based
# Details: Human immunodeficiency virus 1, NL4.3, TZM-b1
row,SMILES,IC50 [µM]
1,O=C1/C(=C/c2ccc(-c3cc(C(F)(F)F)ccc3Cl)o2)SC(=S)N1Cc1ccc(Cl)cc1,6.9
2,Cc1nnc(C(=O)NC(C)(C)c2nc(C(=O)NCc3ccc(F)cc3)c(O)c(=O)n2C)o1 [RALTEGRAVIR],0.021
3,O=C(O)c1ccc(-c2ccc(/C=C3\SC(=S)N(CCc4ccc(Cl)c(Cl)c4)C3=O)o2)cc1O,4.8

# Tested on: not listed separately
# Assay: Cytotoxicity against human TZM-b1 cells by XTT assay
# Type: cell-based
# Details: read-out: LD50 (the source's name)
row,SMILES,CC50 [µM]
1,O=C1/C(=C/c2ccc(-c3cc(C(F)(F)F)ccc3Cl)o2)SC(=S)N1Cc1ccc(Cl)cc1,> 50
2,Cc1nnc(C(=O)NC(C)(C)c2nc(C(=O)NCc3ccc(F)cc3)c(O)c(=O)n2C)o1 [RALTEGRAVIR],> 50
3,O=C(O)c1ccc(-c2ccc(/C=C3\SC(=S)N(CCc4ccc(Cl)c(Cl)c4)C3=O)o2)cc1O,> 50

# Tested on: not listed separately
# Assay: Selectivity index, ratio of IC50 for HEK293 cells to IC50 for human HT-29 cells
# Type: functional
# Details: not given
row,SMILES,Ratio IC50
1,O=C1/C(=C/c2ccc(-c3cc(C(F)(F)F)ccc3Cl)o2)SC(=S)N1Cc1ccc(Cl)cc1,0.51
2,O=C(O)c1ccc(-c2ccc(/C=C3\SC(=S)N(CCc4ccc(Cl)c(Cl)c4)C3=O)o2)cc1O,<0.29

# Tested on: HT-29
# Assay: Growth inhibition of human HT-29 cells after 2 days by MTT assay
# Type: functional, cell-based
# Details: HT-29, 48 h
row,SMILES,IC50 [µM]
1,O=C1/C(=C/c2ccc(-c3cc(C(F)(F)F)ccc3Cl)o2)SC(=S)N1Cc1ccc(Cl)cc1,8.3
2,O=C(O)c1ccc(-c2ccc(/C=C3\SC(=S)N(CCc4ccc(Cl)c(Cl)c4)C3=O)o2)cc1O,> 100

# Tested on: MCF7
# Assay: Growth inhibition of human MCF7 cells after 2 days by MTT assay
# Type: functional, cell-based
# Details: MCF7, 48 h
row,SMILES,IC50 [µM]
1,O=C1/C(=C/c2ccc(-c3cc(C(F)(F)F)ccc3Cl)o2)SC(=S)N1Cc1ccc(Cl)cc1,1.13
2,O=C(O)c1ccc(-c2ccc(/C=C3\SC(=S)N(CCc4ccc(Cl)c(Cl)c4)C3=O)o2)cc1O,> 100

# Tested on: Ramos
# Assay: Growth inhibition of human Ramos cells after 2 days by MTT assay
# Type: functional, cell-based
# Details: 48 h
row,SMILES,IC50 [µM]
1,O=C1/C(=C/c2ccc(-c3cc(C(F)(F)F)ccc3Cl)o2)SC(=S)N1Cc1ccc(Cl)cc1,3.8
2,O=C(O)c1ccc(-c2ccc(/C=C3\SC(=S)N(CCc4ccc(Cl)c(Cl)c4)C3=O)o2)cc1O,> 100

# Tested on: HEK293
# Assay: Growth inhibition of HEK293 cells after 2 days by MTT assay
# Type: cell-based
# Details: Homo sapiens, HEK293, 48 h
row,SMILES,IC50 [µM]
1,O=C1/C(=C/c2ccc(-c3cc(C(F)(F)F)ccc3Cl)o2)SC(=S)N1Cc1ccc(Cl)cc1,4.2
2,O=C(O)c1ccc(-c2ccc(/C=C3\SC(=S)N(CCc4ccc(Cl)c(Cl)c4)C3=O)o2)cc1O,29

# Tested on: not listed separately
# Assay: Growth inhibition of BAEC after 2 days by MTT assay
# Type: cell-based
# Details: Bos taurus, 48 h
row,SMILES,IC50 [µM]
1,O=C1/C(=C/c2ccc(-c3cc(C(F)(F)F)ccc3Cl)o2)SC(=S)N1Cc1ccc(Cl)cc1,2.4
2,O=C(O)c1ccc(-c2ccc(/C=C3\SC(=S)N(CCc4ccc(Cl)c(Cl)c4)C3=O)o2)cc1O,86

# Tested on: not listed separately
# Assay: Selectivity index, ratio of IC50 for HEK293 cells to IC50 for human MCF7 cells
# Type: functional
# Details: not given
row,SMILES,Ratio IC50
1,O=C1/C(=C/c2ccc(-c3cc(C(F)(F)F)ccc3Cl)o2)SC(=S)N1Cc1ccc(Cl)cc1,3.72
2,O=C(O)c1ccc(-c2ccc(/C=C3\SC(=S)N(CCc4ccc(Cl)c(Cl)c4)C3=O)o2)cc1O,<0.29

# Tested on: not listed separately
# Assay: Selectivity index, ratio of IC50 for BAEC cells to IC50 for human HT-29 cells
# Type: functional
# Details: not given
row,SMILES,Ratio IC50
1,O=C1/C(=C/c2ccc(-c3cc(C(F)(F)F)ccc3Cl)o2)SC(=S)N1Cc1ccc(Cl)cc1,0.29
2,O=C(O)c1ccc(-c2ccc(/C=C3\SC(=S)N(CCc4ccc(Cl)c(Cl)c4)C3=O)o2)cc1O,<0.86

# Tested on: not listed separately
# Assay: Selectivity index, ratio of IC50 for BAEC cells to IC50 for human MCF7 cells
# Type: functional
# Details: not given
row,SMILES,Ratio IC50
1,O=C1/C(=C/c2ccc(-c3cc(C(F)(F)F)ccc3Cl)o2)SC(=S)N1Cc1ccc(Cl)cc1,2.12
2,O=C(O)c1ccc(-c2ccc(/C=C3\SC(=S)N(CCc4ccc(Cl)c(Cl)c4)C3=O)o2)cc1O,<0.86

# Tested on: not listed separately
# Assay: Selectivity index, ratio of IC50 for HEK293 cells to IC50 for human Ramos cells
# Type: functional
# Details: not given
row,SMILES,Ratio IC50
1,O=C1/C(=C/c2ccc(-c3cc(C(F)(F)F)ccc3Cl)o2)SC(=S)N1Cc1ccc(Cl)cc1,1.1
2,O=C(O)c1ccc(-c2ccc(/C=C3\SC(=S)N(CCc4ccc(Cl)c(Cl)c4)C3=O)o2)cc1O,<0.29

# Tested on: not listed separately
# Assay: Selectivity index, ratio of IC50 for BAEC cells to IC50 for human Ramos cells
# Type: functional
# Details: not given
row,SMILES,Ratio IC50
1,O=C1/C(=C/c2ccc(-c3cc(C(F)(F)F)ccc3Cl)o2)SC(=S)N1Cc1ccc(Cl)cc1,0.63
2,O=C(O)c1ccc(-c2ccc(/C=C3\SC(=S)N(CCc4ccc(Cl)c(Cl)c4)C3=O)o2)cc1O,<0.86

# Tested on: HT-29
# Assay: Down regulation of hTERT expression in human HT-29 cells assessed as hTERT expression level at 5 uM after 48 hrs by RT-qPCR analysis relative to control
# Type: functional
# Details: not given
# Summary of the method: (§1)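 HT-29 cells were incubated 48 h with compound, with DMSO as the vehicle control and resveratrol as the positive control. Total RNA was extracted, reverse-transcribed to cDNA, and hTERT or c-Myc quantified by RT-qPCR. Expression was normalized to β-actin and given as % of the DMSO control (100%). At least three measurements per case; mean ± SEM; one-sample t-test.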
row,SMILES,Activity [%]
1,O=C1/C(=C/c2ccc(-c3cc(C(F)(F)F)ccc3Cl)o2)SC(=S)N1Cc1ccc(Cl)cc1,53

# Tested on: HT-29
# Assay: Down regulation of c-Myc expression in human HT-29 cells assessed as c-Myc expression level at 5 uM after 48 hrs by RT-qPCR analysis relative to control
# Type: functional
# Details: not given
# Summary of the method: as §1
row,SMILES,Activity [%]
1,O=C1/C(=C/c2ccc(-c3cc(C(F)(F)F)ccc3Cl)o2)SC(=S)N1Cc1ccc(Cl)cc1,100

# Tested on: not listed separately
# Assay: Apparent permeability of the compound in phosphate buffer at pH 7.4 by PAMPA
# Type: physicochemical
# Details: not given
row,SMILES,Papp [×10⁻⁶ cm/s]
1,Cn1c(=O)c2c(ncn2C)n(C)c1=O [CAFFEINE],< 0.1
2,CC(C)NCC(O)COc1cccc2ccccc12 (stereo not drawn) [PROPRANOLOL],9.68

# Tested on: not listed separately
# Assay: Metabolic stability in human liver microsomes at 50 uM measured after 60 mins in presence of NADPH generating system by LC-UV-MS method
# Type: ADME, microsome
# Details: read-out: Stability
row,SMILES,"remaining at 1 h, 50 µM [%]"
1,C[C@]12CC[C@H]3[C@@H](CCC4=CC(=O)CC[C@@]43C)[C@@H]1CC[C@@H]2O [TESTOSTERONE],76.2
